Data taken from ChEMBL document CHEMBL1124364, “3-Sulfonyl-1-carba-1-dethiacephems” (1989).
Converted amounts (≈) assume the structure as drawn.

Each compound was assayed on Enterobacter cloacae (assay: Minimum inhibitory concentration against Enterobacter cloacae (265A beta-lactamase containing)). Conditions: not given.
Type: functional
Outline: (§1)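 Agar dilution: compounds diluted in 0.1 M phosphate buffer pH 7.0 and incorporated into Mueller-Hinton agar with 1% Bacto-Supplement C at 50 °C. Fresh overnight cultures diluted to about 1×10^4 cells/µL; 1 µL spotted on plates. Incubated overnight at 35 °C in ambient air. MIC taken as the lowest concentration preventing visible growth.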

MIC [µg/mL] | SMILES
128 (≈ 310 µM) | CS(=O)(=O)C1=C(C(=O)O)N2C(=O)[C@@H](NC(=O)COc3ccccc3)[C@H]2SC1 (stereo in doubt; 7 (1-S))

Same assay, conditions: Enterobacter cloacae; read-out: MIC

MIC [µg/mL] | SMILES
> 128 | CO/N=C(/C(=O)N[C@@H]1C(=O)N2C(C(=O)O)=C(S(=O)(=O)C(C)C)CC[C@H]12)c1csc(N)n1
> 128 | CO/N=C(/C(=O)N[C@@H]1C(=O)N2C(C(=O)O)=C(S(=O)(=O)C3CC3)CC[C@H]12)c1csc(N)n1

Each compound was assayed on Enterobacter cloacae (assay: Minimum inhibitory concentration against Enterobacter cloacae (EB5)). Conditions: not given.
Type: functional
Outline: as §1

MIC [µg/mL] | SMILES
128 (≈ 310 µM) | CS(=O)(=O)C1=C(C(=O)O)N2C(=O)[C@@H](NC(=O)COc3ccccc3)[C@H]2SC1 (stereo in doubt; 7 (1-S))

Same assay, conditions: Enterobacter cloacae; read-out: MIC

MIC [µg/mL] | SMILES
1 (≈ 2.12 µM) | CO/N=C(/C(=O)N[C@@H]1C(=O)N2C(C(=O)O)=C(S(=O)(=O)C(C)C)CC[C@H]12)c1csc(N)n1
0.5 (≈ 1.06 µM) | CO/N=C(/C(=O)N[C@@H]1C(=O)N2C(C(=O)O)=C(S(=O)(=O)C3CC3)CC[C@H]12)c1csc(N)n1

Each compound was assayed on Escherichia coli (assay: Minimum inhibitory concentration against Escherichia coli (EC14)). Conditions: not given.
Type: functional
Outline: as §1

MIC [µg/mL] | SMILES
64 (≈ 155 µM) | CS(=O)(=O)C1=C(C(=O)O)N2C(=O)[C@@H](NC(=O)COc3ccccc3)[C@H]2SC1 (stereo in doubt; 7 (1-S))

Same assay, conditions: Escherichia coli; read-out: MIC

MIC [µg/mL] | SMILES
0.25 (≈ 0.53 µM) | CO/N=C(/C(=O)N[C@@H]1C(=O)N2C(C(=O)O)=C(S(=O)(=O)C(C)C)CC[C@H]12)c1csc(N)n1
0.06 (≈ 0.128 µM) | CO/N=C(/C(=O)N[C@@H]1C(=O)N2C(C(=O)O)=C(S(=O)(=O)C3CC3)CC[C@H]12)c1csc(N)n1

What follows are compounds tested on Escherichia coli (assay: Minimum inhibitory concentration against Escherichia coli (TEM beta-lactamase containing)). Conditions: not given.
Type: functional
Outline: as §1

MIC [µg/mL] | SMILES
128 (≈ 310 µM) | CS(=O)(=O)C1=C(C(=O)O)N2C(=O)[C@@H](NC(=O)COc3ccccc3)[C@H]2SC1 (stereo in doubt; 7 (1-S))

Same assay, conditions: Escherichia coli; read-out: MIC

MIC [µg/mL] | SMILES
1 (≈ 2.12 µM) | CO/N=C(/C(=O)N[C@@H]1C(=O)N2C(C(=O)O)=C(S(=O)(=O)C(C)C)CC[C@H]12)c1csc(N)n1
0.5 (≈ 1.06 µM) | CO/N=C(/C(=O)N[C@@H]1C(=O)N2C(C(=O)O)=C(S(=O)(=O)C3CC3)CC[C@H]12)c1csc(N)n1

The compounds below were run on Haemophilus influenzae (assay: Minimum inhibitory concentration against Haemophilus influenzae (C.L.)). Conditions: not given.
Type: functional
Outline: as §1

MIC [µg/mL] | SMILES
1 (≈ 2.42 µM) | CS(=O)(=O)C1=C(C(=O)O)N2C(=O)[C@@H](NC(=O)COc3ccccc3)[C@H]2SC1 (stereo in doubt; 7 (1-S))

Same assay, conditions: Haemophilus influenzae; read-out: MIC

MIC [µg/mL] | SMILES
0.5 (≈ 1.06 µM) | CO/N=C(/C(=O)N[C@@H]1C(=O)N2C(C(=O)O)=C(S(=O)(=O)C(C)C)CC[C@H]12)c1csc(N)n1
0.25 (≈ 0.532 µM) | CO/N=C(/C(=O)N[C@@H]1C(=O)N2C(C(=O)O)=C(S(=O)(=O)C3CC3)CC[C@H]12)c1csc(N)n1

Each compound was assayed on Klebsiella (assay: Minimum inhibitory concentration against Klebsiella (KAE beta-lactamase containing)). Conditions: not given.
Type: functional
Outline: as §1

MIC [µg/mL] | SMILES
128 (≈ 310 µM) | CS(=O)(=O)C1=C(C(=O)O)N2C(=O)[C@@H](NC(=O)COc3ccccc3)[C@H]2SC1 (stereo in doubt; 7 (1-S))

Same assay, conditions: Klebsiella; read-out: MIC

MIC [µg/mL] | SMILES
> 128 | CO/N=C(/C(=O)N[C@@H]1C(=O)N2C(C(=O)O)=C(S(=O)(=O)C(C)C)CC[C@H]12)c1csc(N)n1
> 128 | CO/N=C(/C(=O)N[C@@H]1C(=O)N2C(C(=O)O)=C(S(=O)(=O)C3CC3)CC[C@H]12)c1csc(N)n1

These compounds were tested on Klebsiella (assay: Minimum inhibitory concentration against Klebsiella (X26)). Conditions: not given.
Type: functional
Outline: as §1

MIC [µg/mL] | SMILES
8 (≈ 19.4 µM) | CS(=O)(=O)C1=C(C(=O)O)N2C(=O)[C@@H](NC(=O)COc3ccccc3)[C@H]2SC1 (stereo in doubt; 7 (1-S))

Same assay, conditions: Klebsiella; read-out: MIC

MIC [µg/mL] | SMILES
0.125 (≈ 0.265 µM) | CO/N=C(/C(=O)N[C@@H]1C(=O)N2C(C(=O)O)=C(S(=O)(=O)C(C)C)CC[C@H]12)c1csc(N)n1
0.06 (≈ 0.128 µM) | CO/N=C(/C(=O)N[C@@H]1C(=O)N2C(C(=O)O)=C(S(=O)(=O)C3CC3)CC[C@H]12)c1csc(N)n1

These compounds were tested on Morganella morganii (assay: Minimum inhibitory concentration against Proteus morganii (PR 15)). Conditions: not given.
Type: functional
Outline: as §1

MIC [µg/mL] | SMILES
128 (≈ 310 µM) | CS(=O)(=O)C1=C(C(=O)O)N2C(=O)[C@@H](NC(=O)COc3ccccc3)[C@H]2SC1 (stereo in doubt; 7 (1-S))

Same assay, conditions: Morganella morganii; read-out: MIC

MIC [µg/mL] | SMILES
4 (≈ 8.48 µM) | CO/N=C(/C(=O)N[C@@H]1C(=O)N2C(C(=O)O)=C(S(=O)(=O)C(C)C)CC[C@H]12)c1csc(N)n1
2 (≈ 4.26 µM) | CO/N=C(/C(=O)N[C@@H]1C(=O)N2C(C(=O)O)=C(S(=O)(=O)C3CC3)CC[C@H]12)c1csc(N)n1

Each compound was assayed on Pseudomonas aeruginosa (assay: Minimum inhibitory concentration against Pseudomonas aeruginosa (X528)). Conditions: not given.
Type: functional
Outline: as §1

MIC [µg/mL] | SMILES
128 (≈ 310 µM) | CS(=O)(=O)C1=C(C(=O)O)N2C(=O)[C@@H](NC(=O)COc3ccccc3)[C@H]2SC1 (stereo in doubt; 7 (1-S))

Same assay, conditions: Pseudomonas aeruginosa; read-out: MIC

MIC [µg/mL] | SMILES
> 128 | CO/N=C(/C(=O)N[C@@H]1C(=O)N2C(C(=O)O)=C(S(=O)(=O)C(C)C)CC[C@H]12)c1csc(N)n1
> 128 | CO/N=C(/C(=O)N[C@@H]1C(=O)N2C(C(=O)O)=C(S(=O)(=O)C3CC3)CC[C@H]12)c1csc(N)n1

Each compound was assayed on Providencia rettgeri (assay: Minimum inhibitory concentration against Proteus rettgeri (C24)). Conditions: not given.
Type: functional
Outline: as §1

MIC [µg/mL] | SMILES
128 (≈ 310 µM) | CS(=O)(=O)C1=C(C(=O)O)N2C(=O)[C@@H](NC(=O)COc3ccccc3)[C@H]2SC1 (stereo in doubt; 7 (1-S))

Same assay, conditions: Providencia rettgeri; read-out: MIC

MIC [µg/mL] | SMILES
0.25 (≈ 0.53 µM) | CO/N=C(/C(=O)N[C@@H]1C(=O)N2C(C(=O)O)=C(S(=O)(=O)C(C)C)CC[C@H]12)c1csc(N)n1
1 (≈ 2.13 µM) | CO/N=C(/C(=O)N[C@@H]1C(=O)N2C(C(=O)O)=C(S(=O)(=O)C3CC3)CC[C@H]12)c1csc(N)n1

What follows are compounds tested on Salmonella (assay: Minimum inhibitory concentration against Salmonella (X514)). Conditions: not given.
Type: functional
Outline: as §1

MIC [µg/mL] | SMILES
64 (≈ 155 µM) | CS(=O)(=O)C1=C(C(=O)O)N2C(=O)[C@@H](NC(=O)COc3ccccc3)[C@H]2SC1 (stereo in doubt; 7 (1-S))

Same assay, conditions: Salmonella; read-out: MIC

MIC [µg/mL] | SMILES
0.06 (≈ 0.127 µM) | CO/N=C(/C(=O)N[C@@H]1C(=O)N2C(C(=O)O)=C(S(=O)(=O)C(C)C)CC[C@H]12)c1csc(N)n1
0.125 (≈ 0.266 µM) | CO/N=C(/C(=O)N[C@@H]1C(=O)N2C(C(=O)O)=C(S(=O)(=O)C3CC3)CC[C@H]12)c1csc(N)n1

The compounds below were run on Staphylococcus epidermidis (assay: Minimum inhibitory concentration against Staphylococcus epidermidis (222)). Conditions: not given.
Type: functional
Outline: as §1

MIC [µg/mL] | SMILES
0.25 (≈ 0.606 µM) | CS(=O)(=O)C1=C(C(=O)O)N2C(=O)[C@@H](NC(=O)COc3ccccc3)[C@H]2SC1 (stereo in doubt; 7 (1-S))

Same assay, conditions: Staphylococcus epidermidis; read-out: MIC

MIC [µg/mL] | SMILES
16 (≈ 33.9 µM) | CO/N=C(/C(=O)N[C@@H]1C(=O)N2C(C(=O)O)=C(S(=O)(=O)C(C)C)CC[C@H]12)c1csc(N)n1
8 (≈ 17 µM) | CO/N=C(/C(=O)N[C@@H]1C(=O)N2C(C(=O)O)=C(S(=O)(=O)C3CC3)CC[C@H]12)c1csc(N)n1

Each compound was assayed on Streptococcus pyogenes (assay: Minimum inhibitory concentration against Streptococcus pyogenes (C203)). Conditions: not given.
Type: functional
Outline: as §1

MIC [µg/mL] | SMILES
0.125 (≈ 0.303 µM) | CS(=O)(=O)C1=C(C(=O)O)N2C(=O)[C@@H](NC(=O)COc3ccccc3)[C@H]2SC1 (stereo in doubt; 7 (1-S))

Same assay, conditions: Streptococcus pyogenes; read-out: MIC

MIC [µg/mL] | SMILES
2 (≈ 4.24 µM) | CO/N=C(/C(=O)N[C@@H]1C(=O)N2C(C(=O)O)=C(S(=O)(=O)C(C)C)CC[C@H]12)c1csc(N)n1
0.015 (≈ 0.0319 µM) | CO/N=C(/C(=O)N[C@@H]1C(=O)N2C(C(=O)O)=C(S(=O)(=O)C3CC3)CC[C@H]12)c1csc(N)n1

What follows are compounds tested on Streptococcus pneumoniae (assay: Minimum inhibitory concentration against Streptococcus pneumoniae (PARK)). Conditions: not given.
Type: functional
Outline: as §1

MIC [µg/mL] | SMILES
0.25 (≈ 0.606 µM) | CS(=O)(=O)C1=C(C(=O)O)N2C(=O)[C@@H](NC(=O)COc3ccccc3)[C@H]2SC1 (stereo in doubt; 7 (1-S))

Same assay, conditions: Streptococcus pneumoniae; read-out: MIC

MIC [µg/mL] | SMILES
0.06 (≈ 0.127 µM) | CO/N=C(/C(=O)N[C@@H]1C(=O)N2C(C(=O)O)=C(S(=O)(=O)C(C)C)CC[C@H]12)c1csc(N)n1
0.03 (≈ 0.0639 µM) | CO/N=C(/C(=O)N[C@@H]1C(=O)N2C(C(=O)O)=C(S(=O)(=O)C3CC3)CC[C@H]12)c1csc(N)n1

What follows are compounds tested on Staphylococcus aureus (assay: Minimum inhibitory concentration against Staphylococcus aureus (X1.1)). Conditions: not given.
Type: functional
Outline: as §1

MIC [µg/mL] | SMILES
0.25 (≈ 0.606 µM) | CS(=O)(=O)C1=C(C(=O)O)N2C(=O)[C@@H](NC(=O)COc3ccccc3)[C@H]2SC1 (stereo in doubt; 7 (1-S))

Same assay, conditions: Staphylococcus aureus; read-out: MIC

MIC [µg/mL] | SMILES
8 (≈ 17 µM) | CO/N=C(/C(=O)N[C@@H]1C(=O)N2C(C(=O)O)=C(S(=O)(=O)C(C)C)CC[C@H]12)c1csc(N)n1
4 (≈ 8.52 µM) | CO/N=C(/C(=O)N[C@@H]1C(=O)N2C(C(=O)O)=C(S(=O)(=O)C3CC3)CC[C@H]12)c1csc(N)n1
